Measurements reported in ChEMBL document CHEMBL5058577, “EUbOPEN Chemogenomics Library 2 (Multiplex)” (2022).

Test system: HEK-293T
Assay: Multiplex assay against HEK293T
Assay type: toxicity, cell-based
Details: human
Method in brief: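 On a CQ1 microscope at 37°C and 5% CO2, live cells were imaged after compound addition. They had been stained at seeding with Hoechst33342, BioTracker Green Microtubule Cytoskeleton Dye, MitoTracker Red and Annexin V Alexa Fluor 680. CellPathfinder machine-learning gating assigned cells to Hoechst high-intensity objects or normal cells, normal cells to healthy, pyknosed or fragmented nuclei, and pyknosed cells to mitotic or apoptotic. Tubulin, mitochondrial-mass and membrane-permeability phenotypes are per cents of healthy-nucleus cells.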

[1] = 12 h, 1 µM, compound concentration 1 uM, replicate 1
[2] = 12 h, 1 µM, compound concentration 1 uM, replicate 2
[3] = 12 h, 10 µM, compound concentration 10 uM, replicate 1
[4] = 12 h, 10 µM, compound concentration 10 uM, replicate 2
[5] = 24 h, 1 µM, compound concentration 1 uM, replicate 1
[6] = 24 h, 1 µM, compound concentration 1 uM, replicate 2
[7] = 24 h, 10 µM, compound concentration 10 uM, replicate 1
[8] = 24 h, 10 µM, compound concentration 10 uM, replicate 2
[9] = 48 h, 1 µM, compound concentration 1 uM, replicate 1
[10] = 48 h, 1 µM, compound concentration 1 uM, replicate 2
[11] = 48 h, 10 µM, compound concentration 10 uM, replicate 1
[12] = 48 h, 10 µM, compound concentration 10 uM, replicate 2

Structure (SMILES): Cc1cccc(NC(=O)CN2CCC(c3ccccn3)CC2)c1.Cl.Cl
- Population Apoptotic (%) [1]: 34%
- Population Fragmented Nuclei (%) [1]: 7%
- Population Healthy Nuclei (%) [1]: 76%
- Population Hoechst High Intensity Objects (%) [1]: 5%
- Population Membrane Permeable-Phenotype (%) [1]: 0%
- Population Mitochondria Different-Phenotype (%) [1]: 54%
- Population Mitotic Cells (%) [1]: 65%
- Population Normal (%) [1]: 94%
- Population Pyknosed Nuclei (%) [1]: 15%
- Population Tubulin-Different-Phenotype (%) [1]: 33%
- Total Cell Count [1]: 348
- Population Apoptotic (%) [2]: 46%
- Population Fragmented Nuclei (%) [2]: 5%
- Population Healthy Nuclei (%) [2]: 82%
- Population Hoechst High Intensity Objects (%) [2]: 3%
- Population Mitotic Cells (%) [2]: 53%
- Population Normal (%) [2]: 96%
- Population Pyknosed Nuclei (%) [2]: 11%
- Population Tubulin-Different-Phenotype (%) [2]: 22%
- Total Cell Count [2]: 277
- Population Apoptotic (%) [3]: 61%
- Population Fragmented Nuclei (%) [3]: 6%
- Population Healthy Nuclei (%) [3]: 71%
- Population Hoechst High Intensity Objects (%) [3]: 9%
- Population Membrane Permeable-Phenotype (%) [3]: 0%
- Population Mitochondria Different-Phenotype (%) [3]: 63%
- Population Mitotic Cells (%) [3]: 38%
- Population Normal (%) [3]: 90%
- Population Pyknosed Nuclei (%) [3]: 21%
- Population Tubulin-Different-Phenotype (%) [3]: 50%
- Total Cell Count [3]: 291
- Population Apoptotic (%) [4]: 43%
- Population Fragmented Nuclei (%) [4]: 10%
- Population Healthy Nuclei (%) [4]: 70%
- Population Hoechst High Intensity Objects (%) [4]: 14%
- Population Mitochondria Different-Phenotype (%) [4]: 79%
- Population Mitotic Cells (%) [4]: 56%
- Population Normal (%) [4]: 85%
- Population Pyknosed Nuclei (%) [4]: 18%
- Population Tubulin-Different-Phenotype (%) [4]: 35%
- Total Cell Count [4]: 273
- Population Apoptotic (%) [5]: 32%
- Population Fragmented Nuclei (%) [5]: 8%
- Population Healthy Nuclei (%) [5]: 81%
- Population Hoechst High Intensity Objects (%) [5]: 3%
- Population Membrane Permeable-Phenotype (%) [5]: 0%
- Population Mitochondria Different-Phenotype (%) [5]: 30%
- Population Mitotic Cells (%) [5]: 67%
- Population Normal (%) [5]: 96%
- Population Pyknosed Nuclei (%) [5]: 9%
- Population Tubulin-Different-Phenotype (%) [5]: 22%
- Total Cell Count [5]: 451
- Population Apoptotic (%) [6]: 45%
- Population Fragmented Nuclei (%) [6]: 10%
- Population Healthy Nuclei (%) [6]: 79%
- Population Hoechst High Intensity Objects (%) [6]: 4%
- Population Mitochondria Different-Phenotype (%) [6]: 44%
- Population Mitotic Cells (%) [6]: 54%
- Population Normal (%) [6]: 95%
- Population Pyknosed Nuclei (%) [6]: 10%
- Population Tubulin-Different-Phenotype (%) [6]: 18%
- Total Cell Count [6]: 339
- Population Apoptotic (%) [7]: 59%
- Population Fragmented Nuclei (%) [7]: 8%
- Population Healthy Nuclei (%) [7]: 74%
- Population Hoechst High Intensity Objects (%) [7]: 7%
- Population Membrane Permeable-Phenotype (%) [7]: 0%
- Population Mitochondria Different-Phenotype (%) [7]: 60%
- Population Mitotic Cells (%) [7]: 40%
- Population Normal (%) [7]: 92%
- Population Pyknosed Nuclei (%) [7]: 17%
- Population Tubulin-Different-Phenotype (%) [7]: 38%
- Total Cell Count [7]: 350
- Population Apoptotic (%) [8]: 50%
- Population Fragmented Nuclei (%) [8]: 11%
- Population Healthy Nuclei (%) [8]: 75%
- Population Mitochondria Different-Phenotype (%) [8]: 64%
- Population Mitotic Cells (%) [8]: 50%
- Population Pyknosed Nuclei (%) [8]: 13%
- Population Tubulin-Different-Phenotype (%) [8]: 26%
- Total Cell Count [8]: 348
- Population Apoptotic (%) [9]: 30%
- Population Fragmented Nuclei (%) [9]: 13%
- Population Healthy Nuclei (%) [9]: 76%
- Population Hoechst High Intensity Objects (%) [9]: 2%
- Population Membrane Permeable-Phenotype (%) [9]: 0%
- Population Mitochondria Different-Phenotype (%) [9]: 25%
- Population Mitotic Cells (%) [9]: 69%
- Population Normal (%) [9]: 97%
- Population Pyknosed Nuclei (%) [9]: 9%
- Population Tubulin-Different-Phenotype (%) [9]: 21%
- Total Cell Count [9]: 688
- Population Apoptotic (%) [10]: 46%
- Population Fragmented Nuclei (%) [10]: 8%
- Population Healthy Nuclei (%) [10]: 83%
- Population Hoechst High Intensity Objects (%) [10]: 4%
- Population Mitochondria Different-Phenotype (%) [10]: 24%
- Population Mitotic Cells (%) [10]: 53%
- Population Normal (%) [10]: 95%
- Population Pyknosed Nuclei (%) [10]: 8%
- Population Tubulin-Different-Phenotype (%) [10]: 13%
- Total Cell Count [10]: 524
- Population Apoptotic (%) [11]: 46%
- Population Fragmented Nuclei (%) [11]: 13%
- Population Healthy Nuclei (%) [11]: 75%
- Population Hoechst High Intensity Objects (%) [11]: 4%
- Population Membrane Permeable-Phenotype (%) [11]: 0%
- Population Mitochondria Different-Phenotype (%) [11]: 45%
- Population Mitotic Cells (%) [11]: 53%
- Population Normal (%) [11]: 95%
- Population Pyknosed Nuclei (%) [11]: 10%
- Population Tubulin-Different-Phenotype (%) [11]: 26%
- Total Cell Count [11]: 515
- Population Apoptotic (%) [12]: 48%
- Population Fragmented Nuclei (%) [12]: 16%
- Population Healthy Nuclei (%) [12]: 76%
- Population Hoechst High Intensity Objects (%) [12]: 2%
- Population Mitochondria Different-Phenotype (%) [12]: 37%
- Population Mitotic Cells (%) [12]: 51%
- Population Normal (%) [12]: 97%
- Population Pyknosed Nuclei (%) [12]: 7%
- Population Tubulin-Different-Phenotype (%) [12]: 20%
- Total Cell Count [12]: 544
